Measurements pooled from the literature.
Compare with care: the assays were run in different laboratories.
Cell line: MCF7
Observed: cell growth or viability

O=S(=O)(NN=Cc1cn(CCN2CCOCC2)c2ccccc12)c1cccc2ncccc12 gave an IC50 of 79.1 µM (MTT; 48 h).
For CC(C)NCC(O)COc1cc2ccccc2cc1OCC(O)CNC(C)C (stereo not shown), the IC50 was over 75 µM (MTT; 72 h).
CSc1nc(/N=C/c2cccc(O)c2)n(-c2ccc(C(=O)O)cc2)n1 has an IC50 of 31.2 µM (MTT).
With O=C(/N=C1\S/C(=C\c2ccc(Cl)cc2)C(=O)N1C1CCCCC1)c1ccc2ccccc2c1 the IC50 was 6.93 µM (48 h).
With FC(F)(F)c1cccc(Nc2ncnc3ccc(-c4ccc5c(c4)OCO5)cc23)c1 the IC50 was 6.74 µM (MTT; 24 h).
CCN(CC)C/C=N/NC(=O)Nc1cc2c(Nc3ccc(F)c(Cl)c3)ncnc2cc1OC has an IC50 of 3.28 µM (MTT; 72 h).
The IC50 of O=S(=O)(NN=Cc1cn(CCN2CCOCC2)c2ccccc12)c1ccc(F)cc1 is reported as 32.6 µM (MTT; 48 h).
For Cc1ccc2nc(-c3cc(Br)ccc3O)[nH]c2c1, the IC50 was 4.37 µM (MTT; 48 h).
For Oc1ccccc1-c1ccc2ncnc(Nc3cccc(C(F)(F)F)c3)c2c1, the IC50 was 7.13 µM (MTT; 24 h).
With Cc1ccc2nc(-c3cccc(O)c3)[nH]c2c1 the IC50 was over 100 µM (MTT; 48 h).
For O=C(Nc1nnnn1C1CCCCC1)c1ccc2ccccc2c1, the IC50 was 2.38 µM (48 h).
The IC50 of O=C(N/N=C/CN1CCOCC1)Nc1cc2c(Nc3ccc(F)c(Cl)c3)ncnc2cc1O[C@H]1CCOC1 is reported as 1.08 µM (MTT; 72 h).
Oc1ncnc2cc(Nc3nc(-c4ccc(F)cc4)cs3)ccc12 gave an IC50 of 3.71 µM (MTT).
Cc1ccc2nc(-c3ccc([N+](=O)[O-])cc3)n(Cc3ccccc3Cl)c2c1 has an IC50 of 20.2 µM (MTT).
COc1nc(OCc2cccc(-c3ccccc3)c2C)ccc1CNCCNC(C)=O gave an IC50 of 6.2 µM (MTT).
CCN(CC)CCCn1cccc1/C=N/NC(=O)Nc1cc2c(Nc3ccc(F)c(Cl)c3)ncnc2cc1O[C@H]1CCOC1 has an IC50 of 2.49 µM (MTT; 72 h).
CC(=O)O[C@H]1C(=O)[C@@]2(C)[C@H]([C@H](OC(=O)c3ccccc3)[C@]3(O)C[C@H](OC(=O)[C@H](O)[C@@H](NC(=O)c4ccccc4)c4ccccc4)C(C)=C1C3(C)C)[C@]1(OC(C)=O)CO[C@@H]1C[C@@H]2O gave an IC50 of 2.35 µM (MTT; 48 h).
O=C(O)c1ccc(-n2nc(Oc3ccccc3)nc2/N=C/c2cc([N+](=O)[O-])ccc2O)cc1 gave an IC50 of 21.6 µM (MTT).
The IC50 of CC[C@H](C)C(=O)O[C@H]1C[C@H](O)C=C2C=C[C@H](C)[C@H](CC[C@@H](O)C[C@@H](O)CC(=O)O)[C@H]21 is reported as 98 µg/mL (SRB; 72 h).
CC(C)Cc1ccc(-c2nn(-c3ccc(S(C)(=O)=O)cc3)cc2/C=N\N=C2/NC(=O)CS2)cc1 has an IC50 of 6.25 µM (MTT; 48 h).
Cc1cc(=O)[nH]c(=O)n1Cc1cn(-c2c3ccccc3nc3ccccc23)nn1 has an IC50 of 2.7 µM (MTT).
COc1cc2c(Nc3ccc(NC(=O)c4ccccc4)cc3)ncnc2cc1OCCCN1CCOCC1 has an IC50 of 3.1 µM (MTS; 48 h).
The IC50 of Fc1ccc(-c2nc3ccccc3n2Cc2ccccc2)cc1 is reported as 31.5 µM (MTT).
With COc1cccc2c1C(=O)c1c(O)c3c(c(O)c1C2=O)C[C@@](O)(C(=O)CO)C[C@@H]3O[C@H]1C[C@H](N)[C@H](O)[C@H](C)O1 the IC50 was 3.1 µM (MTT; 48 h).
The IC50 of c1ccc2[nH]c(-c3ccc4c(c3)OCO4)nc2c1 is reported as over 100 µM (MTT; 48 h).
The IC50 of O=[N+]([O-])c1ccc(S(=O)(=O)NN=Cc2cn(CCN3CCOCC3)c3ccccc23)cc1 is reported as 82 µM (MTT; 48 h).
The IC50 of O=C(N/N=C/CN1CCCCC1)Nc1cc2c(Nc3ccc(F)c(Cl)c3)ncnc2cc1O[C@H]1CCOC1 is reported as 1.53 µM (MTT; 72 h).
For Oc1ccc(-c2csc(Nc3ccc4c(O)ncnc4c3)n2)cc1, the IC50 was 7.43 µM (MTT).
CCOC(=O)/C=C1\S/C(=N\C(=O)c2ccc3ccccc3c2)N(C2CCCCC2)C1=O has an IC50 of 14.9 µM (48 h).
With COc1cccc2c1C(=O)c1c(O)c3c(c(O)c1C2=O)C[C@@](O)(C(=O)CO)C[C@@H]3O[C@H]1C[C@H](N)[C@H](O)[C@H](C)O1 the IC50 was 0.18 µM (SRB).
The IC50 of CCOc1ccc(-c2nc3ccc(C)cc3[nH]2)cc1 is reported as over 100 µM (MTT; 48 h).
CN(C)C/C=C/C(=O)Nc1cc2c(Nc3ccc(F)c(Cl)c3)ncnc2cc1O[C@H]1CCOC1 has an IC50 of 1.8 µM (MTT; 72 h).
For COc1cccc2c3c(c[n+](C)c12)sc1cccc(F)c13, the IC50 was 3 µM (MTT; 72 h).
For O=C(NC(=S)N1CCCC1)c1ccc2ccccc2c1, the IC50 was 3.62 µM (48 h).
With Nc1ncnc2c1ncn2[C@@H]1O[C@H](CO)[C@@H](O)[C@H]1O the IC50 was 48.3 µM (WST-1; 48 h).
With Cc1ccc2c(Cl)cc(Cl)c(O)c2n1 the IC50 was over 100 µM (MTT; 48 h).
With CC(=O)O[C@H]1C(=O)[C@@]2(C)[C@H]([C@H](OC(=O)c3ccccc3)[C@]3(O)C[C@H](OC(=O)[C@H](O)[C@@H](NC(=O)c4ccccc4)c4ccccc4)C(C)=C1C3(C)C)[C@]1(OC(C)=O)CO[C@@H]1C[C@@H]2O the IC50 was 1 µg/mL.
The IC50 of COC(=O)c1ccc(-n2nc(SC)nc2N)cc1 is reported as 23.4 µM (MTT).
COc1ccc(Nc2nc(-n3nc(C)cc3C)nc(-n3nc(C)cc3C)n2)cc1 gave an IC50 of 12 µM (MTT; 72 h).
C[C@H]1O[C@@H](n2cc(F)c(=O)[nH]c2=O)[C@H](O)[C@@H]1O gave an IC50 of over 50 µM (CCK-8; 48 h).
O=c1cc(CO)occ1[O-].[Cl-].[W+4].c1cc[cH-]c1.c1cc[cH-]c1 has an IC50 of 590 µM (MTT).
With COc1ccc(C(=O)O[C@@H]2CN3Cc4c(cc5c(c4OC)OCO5)[C@@]24C=C[C@H](OC)C[C@@H]34)cc1OC the IC50 was 4.9 µM (WST-1).
COc1cc2ncnc(Nc3ccc(F)c(Cl)c3)c2cc1NC(=O)N/N=C/c1cccn1CCCN1CCN(C)CC1 gave an IC50 of 2.43 µM (MTT; 72 h).
Cc1ccc2nc(-c3ccc([N+](=O)[O-])cc3)n(Cc3ccccc3)c2c1 gave an IC50 of 7.86 µM (MTT).
COc1cc2ncnc(Nc3ccc(F)c(Cl)c3)c2cc1NC(=O)N/N=C/CN1CCOCC1 gave an IC50 of 7.43 µM (MTT; 72 h).
With FC(F)(F)c1cccc(Nc2ncnc3ccc(-c4ccsc4)cc23)c1 the IC50 was 4.39 µM (MTT; 24 h).
The IC50 of CC/C(=C(\c1ccc(O)cc1)c1ccc(OCCNC)cc1)c1ccccc1 is reported as 0.675 µM (5 days).
For CC(C)Cc1ccc(-c2nn(-c3ccc(S(C)(=O)=O)cc3)cc2/C=N/N=c2\[nH]c(-c3ccc(Br)cc3)cs2)cc1, the IC50 was 8.26 µM (MTT; 48 h).
COc1cc2ncnc(Nc3ccc(F)c(Cl)c3)c2cc1NC(=O)N/N=C/c1cccn1CCN1CCCC1 gave an IC50 of 2.45 µM (MTT; 72 h).
